Laboratory results as given in ChEMBL document CHEMBL1145749, “Inhibition of human immunodeficiency virus reverse transcriptase by synadenol triphosphate and its E-isomer” (J Med Chem, 2003).
Calls of active or inactive are those of the source. The calls are words filed in the database; no cut-off is given here.

Assays:
[1] = tested on: Nc1ncnc2c1ncn2[C@H]1C[C@H](O)[C@@H](COP(=O)(O)OP(=O)(O)OP(=O)(O)O)O1; assay: Substrate Activity against HIV-1 reverse transcriptase (RT M184I)
In short: (§1)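 Purified recombinant HIV-1 RT M184V or M184I was assayed on MS2 RNA/22A primer at 37 °C (pH 7.8 Tris, 6 mM MgCl2, 150 mM KCl, 0.01% Triton X-100) with [3H]dATP as the only nucleotide substrate. Aliquots were taken 4–5 times onto DE81 filters and counted by scintillation. Km was taken from the Lineweaver–Burk plot without inhibitor.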

[2] = Ratio of inhibitory activity of compound to that of substrate activity of dATP against RT M184V enzyme was determined
In short: (§2)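 Recombinant HIV-1 RT (wild-type, M184V or M184I) was expressed in E. coli JM109 with 1 mM IPTG for 5 h, then purified on Q and SP columns to >90% purity. Assay used MS2 RNA/22A DNA primer in 50 mM Tris-HCl pH 7.8, 6 mM MgCl2, 150 mM KCl and 0.01% Triton X-100. Synthesis was distributive, with [3H]dATP as the only nucleotide, at 37 °C. Timed aliquots were spotted on DE81 and counted by scintillation. Ki came from the abscissa intercept of the Lineweaver–Burk replot. Ratio was Ki over dATP Km.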

[3] = Ratio of inhibitory activity of compound to that of substrate activity of dATP against RT wt enzyme was determined; in short: as §2
[4] = Ratio of inhibitory activity of compound to that of substrate activity of dATP against RT M184I enzyme was determined; in short: as §2
[5] = tested on: Human gammaherpesvirus 4; assay: Antiviral selectivity against EB virus; exhibited wide range selectivity; assay type: functional, organism-based
[6] = tested on: Human immunodeficiency virus 1; assay: Antiviral selectivity against HIV-1 virus; exhibited wide range selectivity; assay type: functional, organism-based
[7] = tested on: Human betaherpesvirus 5; assay: Antiviral selectivity against HCMV virus; exhibited wide range selectivity; assay type: functional, organism-based
[8] = tested on: Human alphaherpesvirus 3; assay: Antiviral selectivity against varicella zoster virus; exhibited wide range selectivity; assay type: functional, organism-based
[9] = tested on: Human immunodeficiency virus 1; assay: Antiviral selectivity against HIV-1 virus; Significant activity; assay type: functional, organism-based
[10] = tested on: Nc1ncnc2c1ncn2[C@H]1C[C@H](O)[C@@H](COP(=O)(O)OP(=O)(O)OP(=O)(O)O)O1; assay: Substrate Activity against HIV-1 reverse transcriptase (RT M184V); in short: as §1
[11] = tested on: Human betaherpesvirus 5; assay: Antiviral selectivity against HCMV virus; Inactive; assay type: functional, organism-based
[12] = tested on: Human alphaherpesvirus 3; assay: Antiviral selectivity against varicella zoster virus; Inactive; assay type: functional, organism-based
[13] = tested on: Human immunodeficiency virus 1; assay: Antiviral selectivity against HIV-1 virus; Inactive; assay type: functional, organism-based
[14] = tested on: Human gammaherpesvirus 4; assay: Antiviral selectivity against […]; Inactive; assay type: functional, organism-based

Human immunodeficiency virus type 1 reverse transcriptase (Human immunodeficiency virus 1), Q72547 M184I
Km [1]: 0.38 µM

Nc1ncnc2c1ncn2/C=C1\CC1COP(=O)(O)OP(=O)(O)OP(=O)(O)O (stereo not given)
Ki/Km [2]: 137
Ki/Km [3]: 25
Ki/Km [4]: 187

Nc1ncnc2c1ncn2/C=C1/CC1CO (stereo not given)
Antiviral selectivity [5]: exhibited wide range selectivity
Antiviral selectivity [6]: exhibited wide range selectivity
Antiviral selectivity [7]: exhibited wide range selectivity
Antiviral selectivity [8]: exhibited wide range selectivity

COC(=O)C(C)NP(=O)(OCC1C/C1=C\n1cnc2c(N)ncnc21)Oc1ccccc1 (stereo not given)
Anti-HIV activity [9]: Significant activity

Human immunodeficiency virus type 1 reverse transcriptase (Human immunodeficiency virus 1), Q72547 M184V
Km [10]: 0.38 µM

Nc1ncnc2c1ncn2/C=C1\CC1CO (stereo not given)
IA [11]: inactive
IA [12]: inactive
IA [13]: inactive
IA [14]: inactive

Nc1ncnc2c1ncn2/C=C1/CC1COP(=O)(O)OP(=O)(O)OP(=O)(O)O (stereo not given)
Ki/Km [2]: 4.5
Ki/Km [3]: 0.8
Ki/Km [4]: 6.3

Nc1ncnc2c1ncn2[C@H]1CC[C@@H](COP(=O)(O)OP(=O)(O)OP(=O)(O)O)O1
Ki/Km [2]: 1.3
Ki/Km [3]: 1.2
Ki/Km [4]: 3.2
